# According to ChEMBL document CHEMBL1154384, “New classes of potent and bioavailable human renin inhibitors” (Bioorg Med Chem Lett, 2009):
# How the values were obtained:
# Renin [1] = target: T1, Renin (Homo sapiens, UniProt P00797); experiment: Inhibition of human rennin in buffer assessed as accumulation of angiotensin 1 using human tetradecapeptide by immunoassay
# T1 sequence (P00797 whole entry): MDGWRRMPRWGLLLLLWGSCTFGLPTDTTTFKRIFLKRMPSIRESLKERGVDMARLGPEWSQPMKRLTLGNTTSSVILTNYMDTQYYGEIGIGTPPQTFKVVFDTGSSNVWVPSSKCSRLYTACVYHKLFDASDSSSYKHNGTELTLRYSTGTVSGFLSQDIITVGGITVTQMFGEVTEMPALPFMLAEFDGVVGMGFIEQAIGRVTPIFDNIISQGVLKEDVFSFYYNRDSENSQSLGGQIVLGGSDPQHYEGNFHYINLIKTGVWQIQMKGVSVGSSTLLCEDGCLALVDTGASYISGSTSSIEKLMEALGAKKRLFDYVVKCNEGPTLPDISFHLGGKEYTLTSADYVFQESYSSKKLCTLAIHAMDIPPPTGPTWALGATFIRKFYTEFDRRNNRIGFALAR
# Renin [2] = target: T1, Renin; experiment: Inhibition of human rennin in human plasma assessed as accumulation of angiotensin 1 using human tetradecapeptide by immunoassay; type: cell-free
# [3] = Oral bioavailability in Wistar rat at 10 mg/kg; type: ADME, organism-based; conditions: in vivo
# Cytochrome P450 3A4 = Cytochrome P450 3A4 (Homo sapiens, UniProt P08684); experiment: Inhibition of CYP3A4; type: ADME
# [4] = Dissociation constant, pKa of the compound; type: physicochemical
# In short: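 pKa of the template's secondary amine, measured experimentally. Compounds poorly soluble in water in their neutral form were measured in solvent mixtures, so their values could only be estimated.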
# Cytochrome P450 3A4, sequence (P08684 whole entry): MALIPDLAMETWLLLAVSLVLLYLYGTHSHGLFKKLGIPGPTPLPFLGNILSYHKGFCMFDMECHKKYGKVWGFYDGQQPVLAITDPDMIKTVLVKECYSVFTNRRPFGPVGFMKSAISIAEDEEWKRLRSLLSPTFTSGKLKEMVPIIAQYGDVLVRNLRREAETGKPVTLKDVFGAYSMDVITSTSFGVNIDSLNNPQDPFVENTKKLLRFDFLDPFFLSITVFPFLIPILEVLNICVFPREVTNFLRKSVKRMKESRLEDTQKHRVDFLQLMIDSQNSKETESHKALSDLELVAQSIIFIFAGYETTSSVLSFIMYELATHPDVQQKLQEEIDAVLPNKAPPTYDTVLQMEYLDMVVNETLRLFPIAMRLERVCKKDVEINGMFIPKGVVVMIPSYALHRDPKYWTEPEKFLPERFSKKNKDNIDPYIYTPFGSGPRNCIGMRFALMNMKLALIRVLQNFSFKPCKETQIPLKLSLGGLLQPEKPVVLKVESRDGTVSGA
SMILES,IC50 (Renin [1]) [nM],IC50 (Renin [2]) [nM],bioavailability [3] [%],IC50 (Cytochrome P450 3A4) [nM],pKa [4]
COc1cccc(CN(C(=O)C2=C(c3ccc(CCCOc4c(F)ccc(F)c4Cl)cc3)C[C@H]3C[S+]([O-])C[C@H]2N3)C2CC2)c1C (some centres undefined),64,–,–,–,–
COc1cccc(CN(C(=O)C2=C(c3ccc(CCCOc4c(F)ccc(F)c4Cl)cc3)C(C)(C)CNC2)C2CC2)c1C,170,7400,10,–,–
CC1(C)CNCC(C(=O)N(Cc2cccc(Cl)c2Cl)C2CC2)=C1c1ccc(CCCOc2c(F)ccc(F)c2Cl)cc1,31,2000,10,–,–
COc1cccc(CN(C(=O)C2=C(c3ccc(CCCOc4c(F)ccc(F)c4Cl)cc3)CCNC2)C2CC2)c1C,2,87,10,–,–
O=C(C1=C(c2ccc(CCCOc3c(F)ccc(F)c3Cl)cc2)C[C@H]2CCC[C@H]1N2)N(Cc1cccc(Cl)c1Cl)C1CC1,1.1,113,–,–,–
Cc1cc(Cl)c(OCCOc2ccc(C3=C(C(=O)N(Cc4cccc(Cl)c4Cl)C4CC4)CNCC3)cc2)c(Cl)c1,–,–,10,–,–
COc1cccc(CN(C(=O)C2=C(c3ccc(CCCOc4c(F)ccc(F)c4Cl)cc3)C3(CC3)CNC2)C2CC2)c1C,210,7400,10,–,–
COc1cccc(CN(C(=O)C2=C(c3ccc(CCCOc4c(F)ccc(F)c4Cl)cc3)C[C@H]3CC[C@H]2N3)C2CC2)c1C,0.74,43,–,–,–
O=C(C1=C(c2ccc(CCCOc3c(F)ccc(F)c3Cl)cc2)CCNC1)N(Cc1cccc(Cl)c1Cl)C1CC1,1.2,53,10,1300,–
COc1cccc(CN(C(=O)C2=C(c3ccc(CCCOc4c(F)ccc(F)c4Cl)cc3)C(F)(F)CNC2)C2CC2)c1C,330,–,10,–,–
COc1cccc(CN(C(=O)C2=C(c3ccc(CCCOc4c(F)ccc(F)c4Cl)cc3)C[C@H]3CNC[C@H]2N3)C2CC2)c1C,1.37,54,–,–,3.6
O=C(C1=C(c2ccc(CCCOc3cc(F)ccc3Br)cc2)CCNC1)N(Cc1ccccc1Cl)C1CC1,–,–,10,–,–
O=C(C1=C(c2ccc(CCCOc3c(F)ccc(F)c3Cl)cc2)C(F)(F)CNC1)N(Cc1cccc(Cl)c1Cl)C1CC1,800,–,10,–,–
O=C(C1=C(c2ccc(CCCOc3c(F)ccc(F)c3Cl)cc2)C[C@H]2CS(=O)(=O)C[C@H]1N2)N(Cc1cccc(Cl)c1Cl)C1CC1,6.4,–,–,–,–
O=C(C1=C(c2ccc(CCCOc3c(F)ccc(F)c3Cl)cc2)C2(CC2)CNC1)N(Cc1cccc(Cl)c1Cl)C1CC1,34,4000,10,–,–
O=C(C1=C(c2ccc(CCCOc3c(F)ccc(F)c3Cl)cc2)C[C@H]2CNC[C@H]1N2)N(Cc1cccc(Cl)c1Cl)C1CC1,0.4,36,–,–,8.2
COc1cccc(CN(C(=O)C2=C(c3ccc(CCCOc4c(F)ccc(F)c4Cl)cc3)C[C@H]3CCC[C@H]2N3)C2CC2)c1C,0.92,101,–,–,–
COc1cccc(CN(C(=O)C2=C(c3ccc(CCCOc4c(F)ccc(F)c4Cl)cc3)C[C@H]3COC[C@H]2N3)C2CC2)c1C,0.49,42,–,1000,6.5
O=C(C1=C(c2ccc(CCCOc3c(F)ccc(F)c3Cl)cc2)C[C@H]2COC[C@H]1N2)N(Cc1cccc(Cl)c1Cl)C1CC1,0.68,55,–,–,6.5
O=C(C1=C(c2ccc(CCCOc3c(F)ccc(F)c3Cl)cc2)C[C@H]2CC[C@H]1N2)N(Cc1cccc(Cl)c1Cl)C1CC1,0.55,47,–,1900,–
